Converted amounts (≈) assume the structure as drawn. The source made the active and inactive calls. The calls are words filed in the database; no cut-off is given here.

We go through 1 molecule from ChEMBL document CHEMBL4811317, “Inhibitory activities of anthraquinone and xanthone derivatives against transthyretin amyloidogenesis” (Bioorg Med Chem, 2021).

Series [1] is described as follows: Cmax in Sprague-Dawley rat at 0.1 mg/kg, po measured up to 8 hrs by LC-MS/MS analysis. The class given is ADME, organism-based. Also on record: route oral, dose 0.1 mg/kg, time <=8. The conditions noted are these: in vivo. The method in brief: (§1)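 Male Sprague Dawley rats (7 weeks old, n = 2) given compound in 10% DMSO/0.1 M phosphate pH 8.5, i.v. or p.o. Caudal-vein blood at 5 min (i.v.), 15, 30 min, 1, 2, 4, 8 h; plasma precipitated with acetonitrile/IS, LC-MS/MS. Non-compartmental analysis; bioavailability = AUC∞(p.o.)/AUC∞(i.v.).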

Series [2] is described as follows: AUC (0 to 8 hrs) in Sprague-Dawley rat at 0.1 mg/kg, iv measured up to 8 hrs by LC-MS/MS analysis. In kind it is ADME, organism-based. On the set-up: route intravenous, dose 0.1 mg/kg, time <=8. The conditions noted are these: in vivo.
Series [3] is described as follows: AUC infinity in Sprague-Dawley rat at 0.1 mg/kg, iv measured up to 8 hrs by LC-MS/MS analysis. The class given is ADME, organism-based. The conditions noted are these: in vivo. Also on record: route intravenous, dose 0.1 mg/kg, time <=8.
A short description of series [4]: Elimination half life in Sprague-Dawley rat at 0.1 mg/kg, iv measured up to 8 hrs by LC-MS/MS analysis. The class given is ADME, organism-based. The conditions noted are these: in vivo, read-out: beta t1/2 (converted). The method in brief:
as §1

Series [5] is described as follows: Tmax in Sprague-Dawley rat at 0.1 mg/kg, po measured up to 8 hrs by LC-MS/MS analysis. The settings on record: in vivo. The class given is ADME, organism-based. In short, it runs like this: as §1
Series [6] in a line: Total clearance in Sprague-Dawley rat at 0.1 mg/kg, iv measured up to 8 hrs by LC-MS/MS analysis. The settings on record: in vivo. In kind it is ADME, organism-based. In short, it runs like this:
as §1

Series [7] in a line: Bioavailability in Sprague-Dawley rat at 0.1 mg/kg, iv measured up to 8 hrs by LC-MS/MS analysis. In kind it is ADME, organism-based. The settings on record: in vivo. The method in brief: as §1
The nature of series [8]: Cmax in Sprague-Dawley rat at 0.1 mg/kg, iv measured up to 8 hrs by LC-MS/MS analysis. Also on record: route intravenous, dose 0.1 mg/kg, time <=8. The class given is ADME, organism-based. The conditions noted are these: in vivo. In short, it runs like this:
as §1

The nature of series [9]: Protein binding in Sprague-Dawley rat plasma assessed as unbound fraction at 1 uM measured after 4 hrs by equilibrium dialysis assay. In kind it is ADME, cell-free. The method in brief:
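Rat plasma spiked at 1 μM, equilibrium dialysis (8K MWCO) against 0.1 M phosphate pH 7.4 for 4 h at 37 °C, 1000 rpm. Unbound fraction = buffer/plasma concentration ratio. At least two technical replicates.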

A short description of series [10]: Aqueous solubility of the compound in pH 6.8 JP2 fluid measured after 4 hrs by HPLC-UV analysis. The class given is physicochemical. In short, it runs like this: (§2)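 Test compound diluted from 10 mM DMSO stock 2:165 into JP 1st fluid (pH 1.2) or JP 2nd fluid (pH 6.8); mixed 4 h at 37 °C with rotation at 1000 rpm, then filtered through 0.45 μm PVDF by centrifugation. At least two technical replicates.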

Series [11] in a line: Permeability of the compound at 10 uM measured after 4 hrs by PAMPA based LC-MS analysis. The class given is ADME. The conditions noted are these: read-out: permeability. In short, it runs like this: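 PAMPA on pre-coated plates: donor 10 μM compound in 5% DMSO/0.1 M phosphate pH 6.4, acceptor 5% DMSO/0.1 M phosphate pH 7.4; 4 h at 37 °C without agitation. Donor, acceptor and initial donor solutions quantified by LC-MS/MS; recovery above 90%. Antipyrine, metoprolol, sulfasalazine as references. At least two technical replicates.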
On the technique in general: The PAMPA barrier holds no transporters, so it reflects passive diffusion.

Series [12] can be described thus: Volume of distribution at steady state in Sprague-Dawley rat at 0.1 mg/kg, iv measured up to 8 hrs by LC-MS/MS analysis. In kind it is ADME, organism-based. The settings on record: in vivo, read-out: Vdss. The method in brief: as §1
The nature of series [13]: Metabolic stability in Sprague-Dawley rat liver microsomes assessed as residual rate at 1 uM preincubated for 5 mins followed by NADPH addition and measured after 30 mins by LC-MS/MS analysis. The settings on record: time 35 min, read-out: Stabilty. In kind it is ADME, Microsome. In short, it runs like this: (§3)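 Rat liver microsomes 0.2 mg/mL with 1 μM compound, 1 mM EDTA, 0.1 M phosphate pH 7.4; 5 min preincubation, then 1 mM NADPH (final) added, 30 min at 37 °C, 60 rpm. Quenched in cold acetonitrile/internal standard, supernatant by LC-MS/MS against time zero. CLint scaled with 44.8 mg protein/g liver, 40.0 g liver/kg. At least two technical replicates.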

The target of series [14] is Transthyretin (Homo sapiens) (UniProt P02766). Nature of the series: Binding affinity to TTR V30M mutant (unknown origin) expressed in Escherichia coli by isothermal titration calorimetry. In general terms: Isothermal titration calorimetry measures the heat released or taken up as one component is titrated into another.
A short description of series [15]: Intrinsic clearance in Sprague-Dawley rat liver microsomes at 1 uM preincubated for 5 mins followed by NADPH addition and measured after 30 mins by LC-MS/MS analysis. The conditions noted are these: time 35 min, read-out: CLH. In kind it is ADME, Microsome. The method in brief: as §3
A general note: Microsomes from liver hold many membrane-bound enzymes, among them those of drug oxidation.

Series [16] is described as follows: Metabolic stability in Sprague-Dawley rat liver microsomes assessed as residual rate at 1 uM measured after 30 mins by LC-MS/MS analysis. The class given is ADME, Microsome. The settings on record: read-out: Stabilty.
Series [17] can be described thus: Aqueous solubility of the compound in pH 1.2 JP1 fluid measured after 4 hrs ny HPLC-UV analysis. In kind it is physicochemical. The method in brief: as §2
Series [18] can be described thus: AUC (0 to 8 hrs) in Sprague-Dawley rat at 0.1 mg/kg, po measured up to 8 hrs by LC-MS/MS analysis. The class given is ADME, organism-based. On the set-up: route oral, dose 0.1 mg/kg, time <=8. The conditions noted are these: in vivo.

`O=C(O)c1ccc2nc(-c3cc(Cl)cc(Cl)c3)oc2c1`: the figures for the peak concentration (Cmax) in [1] and in [8] were 163 ng/mL and 537 ng/mL, respectively. Moreover, the figures for the AUC(0-t) in [2] and in series [18] were 1710 ng·h/mL and 956 ng·h/mL, respectively. In addition, in series [3], the area under the curve AUC(0-inf) was determined as 4330 ng·h/mL. In addition, the half-life in [4] was 12 h. The Tmax in series [5] is 8 h. In series [6], the clearance was 0.383 mL/min/kg. Further, in series [7], the bioavailability was found to be 55.8%. Further, the fraction unbound at 4 h, 1 µM in series [9] was found to be 0.0051. The figures for the solubility at 4 h in [10] and in series [17] were over 100 µM and 0.088 µM (≈ 0.0271 µg/mL), respectively. For the same molecule, the Papp at 4 h, 10 µM in series [11] is over 50 ×10⁻⁶ cm/s. Further, the Vd in series [12] was found to be 0.375 L/kg. Besides, the remaining at 0.5 h, 1 µM in series [13] and in [16] was 88% in each case. In series [14], the outcome was Active. In addition, the CLint scaled at 1 µM in series [15] worked out at 38.7 mL/min/kg.

The term Cmax denotes the highest concentration seen after dosing. A word on the AUC(0-t): it is exposure summed from dosing to a finite time, without extrapolation to infinity. As a reminder, the AUC(0-inf) is total exposure, with the tail of the curve extrapolated. Broadly, the Tmax is the time at which the peak concentration occurs. Broadly, the clearance is the volume of plasma or blood freed of the substance per unit of time. High values mean a high capacity for elimination, low ones a low capacity for elimination. By bioavailability is commonly meant the share of a dose that reaches the circulation, judged against a reference dose that is usually intravenous. Read a high bioavailability as much systemic uptake. Usually fraction unbound stands for free concentration divided by total concentration. As usually defined, the solubility is how much of the substance goes into solution per volume. Low values mean little dissolved substance, high ones much dissolved substance.
